From ChEMBL document CHEMBL1134531, “Peptide analogues of a subdominant epitope expressed in ebv-associated tumors: synthesis and immunological activity” (J Med Chem, 2001) come the findings set out here.

Series [1] can be described thus: Half life to evaluate susceptibility to enzymatic hydrolysis by incubating at 37 degree C in culture medium. The series is classed as ADME. Put shortly:
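Peptide (5 mg in acetonitrile/H₂O 1:1, 50 μL) added to 0.5 mL RPMI containing 10% fetal calf serum and incubated at 37 °C for up to 360 min. Reaction stopped with ethanol and centrifuged, then supernatant analysed by RP-HPLC. T1/2 taken from a least-squares linear regression of log nonapeptide concentration versus time, using at least five points.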

Series [2] in a line: Half life to evaluate susceptibility to enzymatic hydrolysis by incubating at 37 degree C in human plasma. The series is classed as ADME. Put shortly:
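Peptide (5 mg in acetonitrile/H₂O 1:1, 50 μL) mixed into 0.5 mL heparinized human plasma and incubated at 37 °C for up to 360 min. Ethanol added to stop the reaction, then centrifugation and RP-HPLC of the supernatant. Half-life obtained by least-squares linear regression of log nonapeptide concentration against time, with at least five time points.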

Residues, ends and D or L forms follow the SMILES beside them. *: point of attachment. X3 = OC[C@H]1O[C@H](*)[C@H](O)[C@H](O)[C@@H]1O

Take `CSCC[C@@H](NC(=O)[C@@H](NC(=O)[C@H](CC(C)C)NC(=O)[C@H](CC(C)C)NC(=O)CNC(=O)[C@H](C)NC(=O)[C@H](CC(C)C)NC(=O)[C@@H](N)Cc1ccc(O)cc1)[C@@H](C)O)C(=O)N[C@H](C(=O)O)C(C)C`: the half-life in series [1] was over 6 h; in series [2] it was 0.597 h.
For the compound `CSCC[C@H](NC(=O)[C@@H](NC(=O)[C@H](CC(C)C)NC(=O)[C@H](CC(C)C)NC(=O)CNC(=O)[C@H](C)NC(=O)[C@H](CC(C)C)NC(=O)[C@@H](N)Cc1ccc(O)cc1)[C@@H](C)O[C@H]1O[C@H](CO)[C@@H](O)[C@@H](O)[C@H]1O)C(=O)N[C@H](C(=O)O)C(C)C` (H-YLAGLLT(X3)MV-OH), the half-life in series [1] is over 6 h; in series [2], 1.01 h.
With `CSCC[C@@H](CN[C@H](C(=O)O)C(C)C)NC(=O)[C@@H](NC(=O)[C@H](CC(C)C)NC(=O)[C@H](CC(C)C)NC(=O)CNC(=O)[C@H](C)NC(=O)[C@H](CC(C)C)NC(=O)[C@@H](N)Cc1ccc(O)cc1)[C@@H](C)O` (HELM PEPTIDE1{Y.L.A.G.L.L.T.[CSCC[C@@H](CN[C@H](C(=O)O)C(C)C)N[*:1]]}$$$$V2.0), the half-life is over 6 h in series [1] and 5.07 h in series [2].
For `CC(C)C[C@H](NC(=O)CNC(=O)[C@H](C)NC(=O)[C@H](CC(C)C)NC(=O)[C@@H](N)Cc1ccc(O)cc1)C(=O)N[C@@H](CC(C)C)C(=O)N[C@H](C(=O)N[C@@H](CC[S+](C)[O-])C(=O)N[C@H](C(=O)O)C(C)C)[C@@H](C)O` (some centres not stated) (HELM PEPTIDE1{Y.L.A.G.L.L.T.[CS(=O)CC[C@H](N[*:1])C(=O)[*:2]].V}$$$$V2.0), the half-life is 1.56 h in series [1] and 0.522 h in series [2].
As to `CSCC[C@H](NC(=O)[C@@H](NC(=O)[C@H](CC(C)C)NC(=O)[C@H](CC(C)C)NC(=O)CNC(=O)[C@H](C)NC(=O)[C@H](CC(C)C)NC(=O)[C@@H](N)Cc1ccc(O)cc1)[C@@H](C)O)C(=O)N[C@H](C(=O)O)C(C)C`, the half-life amounted to 1.37 h in series [1] and 0.212 h in series [2].
Take `CSCC[C@H](NC(=O)[C@@H](NC(=O)[C@H](CC(C)C)NC(=O)[C@H](CC(C)C)NC(=O)CNC(=O)[C@H](C)NC(=O)[C@H](CC(C)C)NC(=O)[C@@H](N)Cc1ccc(O)cc1)[C@@H](C)O)C(=O)N(C)[C@H](C(=O)O)C(C)C` (HELM PEPTIDE1{Y.L.A.G.L.L.T.M.[meV]}$$$$V2.0): the half-life in series [1] and in series [2] was over 6 h in each case.
Consider H-YLAGLLTMV-NH2, for which the half-life was over 6 h in series [1] and 0.657 h in series [2].
Take `CSCC[C@H](NC(=O)[C@@H](NC(=O)[C@H](CC(C)C)NC(=O)[C@H](CC(C)C)NC(=O)CNC(=O)[C@H](C)NC(=O)[C@H](CC(C)C)NC(=O)[C@@H](N)Cc1ccc(O)cc1)[C@@H](C)O)C(=O)N[C@@H](C(=O)O)C(C)C`: the half-life was over 6 h in series [1] and 4.53 h in series [2].
For the compound `CSCCN(CC(=O)N[C@H](C(=O)O)C(C)C)C(=O)[C@@H](NC(=O)[C@H](CC(C)C)NC(=O)[C@H](CC(C)C)NC(=O)CNC(=O)[C@H](C)NC(=O)[C@H](CC(C)C)NC(=O)[C@@H](N)Cc1ccc(O)cc1)[C@@H](C)O` (HELM PEPTIDE1{Y.L.A.G.L.L.T.[CSCCN(CC(=O)[*:2])[*:1]].V}$$$$V2.0), the half-life in series [1] was over 6 h; in series [2] it was 0.86 h.
Consider `CSCC[C@H](NC(=O)[C@@H](NC(=O)[C@H](CC(C)C)NC(=O)[C@H](CC(C)C)NC(=O)CNC(=O)[C@H](C)NC(=O)[C@H](CC(C)C)NC(=O)[C@@H](N)Cc1ccc(O)cc1)[C@@H](C)O)C(=O)N[C@H](CO)C(C)C` (HELM PEPTIDE1{Y.L.A.G.L.L.T.M.[CC(C)[C@@H](CO)N[*:1]]}$$$$V2.0), for which the half-life in series [1] is over 6 h; in series [2], 1.66 h.
As for `CSCC[C@H](NC(=O)[C@@H](NC(=O)[C@H](CC(C)C)NC(=O)[C@H](CC(C)C)NC(=O)CNC(=O)[C@H](C)NC(=O)[C@H](CC(C)C)NC(=O)[C@@H](N)Cc1ccc(O)cc1)[C@@H](C)O)C(=O)N(CC(=O)O)C(C)C` (HELM PEPTIDE1{Y.L.A.G.L.L.T.M.[CC(C)N(CC(=O)O)[*:1]]}$$$$V2.0), the half-life in series [1] and in series [2] was over 6 h in each case.
